Source: PMC4201344 (ACS Chemical Biology, 2014)
Changes are numbered by the printed parent chain. Entries after “also recorded” stand apart in the source; their conditions may differ.

Tests used:
[1] = target: T1, GluClβ T6′S, Q174A/Y206F (Caenorhabditis elegans, UniProt Q17328, Q200A/T283S/Y232F); experiment: two-electrode voltage clamp, Xenopus laevis oocytes; type: cell-based, C. elegans
T1 sequence (Q17328 23-434 Q200A/Y232F/T283S): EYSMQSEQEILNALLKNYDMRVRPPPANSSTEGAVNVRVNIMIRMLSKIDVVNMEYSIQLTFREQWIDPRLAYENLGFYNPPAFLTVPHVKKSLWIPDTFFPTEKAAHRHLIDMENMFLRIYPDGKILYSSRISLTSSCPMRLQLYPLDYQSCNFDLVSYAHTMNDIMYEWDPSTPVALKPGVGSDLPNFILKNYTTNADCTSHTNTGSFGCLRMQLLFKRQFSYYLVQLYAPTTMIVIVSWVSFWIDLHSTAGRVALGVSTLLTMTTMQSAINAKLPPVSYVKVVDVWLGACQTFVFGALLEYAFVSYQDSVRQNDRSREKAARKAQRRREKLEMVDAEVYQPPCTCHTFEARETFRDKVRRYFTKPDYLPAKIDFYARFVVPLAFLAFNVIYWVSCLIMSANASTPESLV

[2] = target: GluClβ L9′A (Caenorhabditis elegans, UniProt Q17328, L286A); experiment: two-electrode voltage clamp, Xenopus laevis oocytes; type: cell-based, C. elegans; conditions: glutamate
Sequence of GluClβ L9′A (Q17328 23-434 L286A): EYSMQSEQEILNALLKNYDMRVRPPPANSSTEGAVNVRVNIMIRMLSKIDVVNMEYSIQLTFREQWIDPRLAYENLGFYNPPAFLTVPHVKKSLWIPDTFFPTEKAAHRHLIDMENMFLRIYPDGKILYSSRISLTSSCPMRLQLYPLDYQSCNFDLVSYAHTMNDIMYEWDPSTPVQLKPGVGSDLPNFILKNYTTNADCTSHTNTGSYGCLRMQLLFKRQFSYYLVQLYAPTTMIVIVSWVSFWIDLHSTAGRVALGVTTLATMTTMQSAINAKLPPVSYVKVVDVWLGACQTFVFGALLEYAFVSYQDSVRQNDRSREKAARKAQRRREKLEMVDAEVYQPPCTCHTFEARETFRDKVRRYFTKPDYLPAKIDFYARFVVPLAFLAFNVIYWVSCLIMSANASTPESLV
Outline: (§1)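 C. elegans GluClβ (mammalian codon-optimised) in pGEMhe, mutated by QuikChange; T7 mRNA. […] Voltage clamp at −60 mV in Ca-free ND96, pH 7.5. […] Peak currents taken from baseline, normalised, averaged per concentration, and fit to Hill equation (EC50, nH).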

[3] = target: T2, GluClβ A20′T (Caenorhabditis elegans, UniProt Q17328, A297T); experiment: two-electrode voltage clamp, Xenopus laevis oocytes; type: cell-based, C. elegans; conditions: glutamate
T2 sequence (Q17328 23-434 A297T): T1 sequence (Q17328 23-434 Q200A/Y232F/T283S) with A178Q, F210Y, S261T, A275T

[4] = system: GluClβ T6′S, Y206TAG OMe–Phe; experiment: two-electrode voltage clamp, Xenopus laevis oocytes, nonsense suppression; type: cell-based, C. elegans; conditions: glutamate
[5] = system: GluClβ T6′S, Y206TAG F2–Phe (3,5-F2–Phe); experiment: as above; type: cell-based, C. elegans; conditions: glutamate
[6] = target: GluClβ T6′S, N202A (Caenorhabditis elegans, UniProt Q17328, N228A/T283S); experiment: two-electrode voltage clamp, Xenopus laevis oocytes; type: cell-based, C. elegans; conditions: glutamate
Sequence of GluClβ T6′S, N202A (Q17328 23-434 N228A/T283S): as the sequence (Q17328 23-434 L286A) above, with N206A, T261S, A264L counted along it

[7] = target: GluClβ T6′S, R59E (Caenorhabditis elegans, UniProt Q17328, R85E/T283S); experiment: two-electrode voltage clamp, Xenopus laevis oocytes; type: cell-based, C. elegans; conditions: glutamate
Sequence of GluClβ T6′S, R59E (Q17328 23-434 R85E/T283S): as the sequence (Q17328 23-434 L286A) above, with R63E, T261S, A264L counted along it
Outline: as §1

[8] = target: T3, GluClβ with α signal peptide, T6′S, F96TAG Phe (Caenorhabditis elegans, UniProt Q17328, T283S); experiment: two-electrode voltage clamp, Xenopus laevis oocytes, nonsense suppression; type: cell-based, C. elegans; conditions: glutamate
T3 sequence (Q17328 23-434 T283S): T1 sequence (Q17328 23-434 Q200A/Y232F/T283S) with A178Q, F210Y
Outline: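 Site-specific TAG codon, read by 74mer THG73 tRNA ligated to dCA-acylated amino acid; NVOC removed by 5 min xenon-lamp irradiation just before injection. Oocytes coinjected with 37.5 ng mRNA plus ~1 μg/μL tRNA at 48 and 24 h pre-recording; unacylated 76mer tRNA served as read-through control.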

[9] = target: GluClβ AG-2′,-1′PA (Caenorhabditis elegans, UniProt Q17328, A275P/G276A); experiment: two-electrode voltage clamp, Xenopus laevis oocytes; type: cell-based, C. elegans; conditions: glutamate
Sequence of GluClβ AG-2′,-1′PA (Q17328 23-434 A275P/G276A): as the sequence (Q17328 23-434 L286A) above, with A253P, G254A, A264L counted along it

[10] = target: GluClβ T6′S, Y156F (Caenorhabditis elegans, UniProt Q17328, T283S/Y182F); experiment: as above; type: cell-based, C. elegans; conditions: glutamate
Sequence of GluClβ T6′S, Y156F (Q17328 23-434 Y182F/T283S): as the sequence (Q17328 23-434 L286A) above, with Y160F, T261S, A264L counted along it

[11] = system: GluClα T2′A; conditions: otherwise glutamate-insensitive channel; cited from earlier work

SMILES: N[C@@H](CCC(=O)O)C(=O)O [glutamate]
- EC50 ([1]; glutamate): 920 ± 40 µM
- Hill ([1]; glutamate): 2.2 ± 0.2
- Ω ([1]; mutant cycle analysis Q174A, Y206F): 0.67
- ΔΔG ([1]; mutant cycle analysis Q174A/Y206F): 0.23 kcal/mol
- EC50 [2]: constitutively active
- EC50 [3]: 110 ± 20 µM
- Hill [3]: 1.7 ± 0.1
- Imax [3]: 0.5–48 μA
- EC50 [4]: 560 ± 10 µM
- Hill [4]: 1.8 ± 0.1
- Imax [4]: 0.1–1.4 μA
- Imax [5]: 0.1–0.6 μA
- EC50 ([5]; no plateau at highest concentration 100 mM): > 100000 µM
- Hill [6]: 3.3 ± 0.2
- EC50 [7]: nonfunctional; also recorded: no response
- EC50 [8]: 12 ± 1 µM
- Hill [8]: 2.8 ± 0.3
- Imax [8]: 0.1–4 μA
- Imax [9]: 12–66 μA
- EC50 [10]: 6400 ± 400 µM
- Hill [10]: 1.6 ± 0.1
- glutamate sensitivity [11]: restore glutamate sensitivity
